Several values for one entry are separate records, joined by “and”; a condition that tells them apart may be missing. Equal values may be shown once.
How the values were obtained:
[1] = MTT cell viability assay; type: cell-based, human; conditions: human, A375 cells, Cell viability [%] @ 10 μM±SD
Outline: (§1)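 A375 cells were kept in high-glucose DMEM with 10% heat-inactivated FBS, 2 mM L-glutamine and pen/strep. Cells were seeded at 0.5×10^5/well and exposed to 10 µM test compound for 48 h at 37 °C, 5% CO₂, then given MTT. Viability = 100(x−y)/(z−y), where x, y and z are absorbance of treated, resting and untreated cells. Mean ± SD, ≥3 experiments in triplicate.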

[2] = tested on: A375 cells; assay: MTT cell viability assay; type: cell-based, human; conditions: 48 h
Outline: as §1

[3] = target: IDO1 (Homo sapiens, UniProt P14902); assay: Cellular IDO1 inhibition; type: cell-based; conditions: A375 cell line, IFN-γ, 48 h
Outline: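 A375 cells (0.5×10^5/well) were grown overnight, then given test compound (serial dilutions 0.01–30 µM, or single 10 µM) with human IFN-γ (500 U/mL final) and 0.1% DMSO for 48 h. Medium was deproteinized with 20% CCl₃COOH. L-Kyn was quantified by C18 HPLC at 330 nm against a calibration curve; % inhibition was taken versus basal levels. IC50s came from concentration-response curves, ≥3 experiments in triplicate.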

[4] = target: recombinant form of human IDO1 (rhIDO1) (Homo sapiens, UniProt P14902); assay: rhIDO1 enzymatic assay; type: biochemical; conditions: read-out: rhIDO1 inhibition
Outline: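 Recombinant human IDO1 inhibitor-screening kit: 10 µM test compound in complete reaction buffer, 45 min at 37 °C. Stopped with 30% (w/v) CCl₃COOH, heated 50 °C for 15 min and centrifuged. Supernatant was mixed 1:1 with 2% p-dimethylaminobenzaldehyde in acetic acid, and kynurenine pigment read at 490 nm. The kit's positive inhibition control was included. Mean ± SEM, three experiments in triplicate.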

[5] = target: holo-IDO1 (Homo sapiens, UniProt P14902); assay: Heme detection; type: binding; conditions: 1 μM holo-IDO1, 120 min, 37 °C; VS9 different concentrations, epacadostat 20 μM
Outline: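 1 µM holo-IDO1 in 100 mM potassium phosphate (pH 7.2) with 1 mM CHAPS was incubated with varying test-compound concentrations, or 20 µM reference inhibitor, for 120 min at 37 °C. Samples were diluted 100-fold, and free heme was measured with a hemin detection kit at 570 nm. Values are relative to untreated, mean of n=3 ± SD.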

[6] = target: TDO (P1.TDO) (Homo sapiens, UniProt P48775); assay: IDO1 and TDO selectivity assay, P1.TDO cells; type: cell-based; conditions: 10 μM, 16 h
Outline: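 Mouse mastocytoma P815-derived P1.HTR cells, stably electroporated with a human TDO plasmid and selected in puromycin, grown in IMDM with 1 mM glutamine and penicillin/streptomycin, used at ≤10th passage. Cells incubated 16 h with 10 μM test compound; DMSO vehicle as control. Supernatant L-Kyn measured by HPLC-UV (C18 column) against a calibration curve, detection limit 0.05 μM. Triplicate.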

[7] = In vitro metabolic stability in rat liver S9 fraction; type: in vitro ADME; conditions: rat liver S9 with NADPH, 5 μM substrate, 37 °C
Outline: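 Pooled male Sprague Dawley rat liver S9 (1.5 mg/mL final protein) was used in 50 mM Tris pH 7.4 with 3.3 mM MgCl₂, 1.3 mM β-NADP, 3.3 mM glucose 6-phosphate, 0.4 U/mL G6PDH and 1% acetonitrile. Test compound was 5 µM, shaken 60 min at 37 °C. Controls lacked S9 or cofactors. Reactions were stopped with ice-cold acetonitrile and centrifuged; residual substrate was measured.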

Sequence of IDO1 (P14902 whole entry): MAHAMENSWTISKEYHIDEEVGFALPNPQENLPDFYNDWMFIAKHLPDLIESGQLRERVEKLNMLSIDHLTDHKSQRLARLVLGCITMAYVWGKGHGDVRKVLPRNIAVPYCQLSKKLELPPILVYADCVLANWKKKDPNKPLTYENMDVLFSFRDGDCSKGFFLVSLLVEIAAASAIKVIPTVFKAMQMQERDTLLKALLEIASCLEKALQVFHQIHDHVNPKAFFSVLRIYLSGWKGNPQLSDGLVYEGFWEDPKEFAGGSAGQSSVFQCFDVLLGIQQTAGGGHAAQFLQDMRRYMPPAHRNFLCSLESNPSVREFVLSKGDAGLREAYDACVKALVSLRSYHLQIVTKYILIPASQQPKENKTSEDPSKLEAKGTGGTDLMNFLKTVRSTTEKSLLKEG
Sequence of holo-IDO1 (P14902 whole entry): as above
Sequence of recombinant form of human IDO1 (rhIDO1) (P14902 whole entry): as above
Sequence of TDO (P1.TDO) (P48775 whole entry): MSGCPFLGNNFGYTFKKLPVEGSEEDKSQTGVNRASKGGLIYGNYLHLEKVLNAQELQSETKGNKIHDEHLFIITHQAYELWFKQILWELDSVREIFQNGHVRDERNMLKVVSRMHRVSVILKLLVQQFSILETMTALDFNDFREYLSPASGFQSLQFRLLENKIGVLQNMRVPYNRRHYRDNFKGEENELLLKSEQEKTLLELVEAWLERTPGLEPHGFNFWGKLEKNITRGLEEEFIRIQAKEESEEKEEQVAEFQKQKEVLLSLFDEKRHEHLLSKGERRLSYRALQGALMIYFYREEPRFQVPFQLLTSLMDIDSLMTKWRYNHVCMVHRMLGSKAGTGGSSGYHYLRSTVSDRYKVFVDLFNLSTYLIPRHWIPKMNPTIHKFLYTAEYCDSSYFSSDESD

IDO cellular assay inhibition [%] @ 10 μM±SD ([3]; 10 μM, L-Kyn by HPLC): 42±9%
IC50 ([3]; IC50±SD [μM]): 2.6 µM and 2.8 µM
inhibition at 10 µM [4]: 54.6 ± 3.1%
levels of free heme after incubation with IDO1 [5]: did not increase the levels of free heme
Residual peak area after RLS9 incubation (60 min) [7]: higher than 99%
SMILES: O=C(NCc1nnc2ccc(C(F)(F)F)cn12)c1cccc2cn[nH]c12 [Compound 2, N‐((6‐(Trifluoromethyl)‐[1,2,4]triazolo[4,3‐a]pyridin‐3‐yl)methyl)‐1H‐indazole‐7‐carboxamide]
viability at 48 h, 10 μM [1]: 91 ± 9.9%
Cell viability [%] @ 10 μM±SD [2]: 87±18.3%
Kyn levels in P1.TDO cells [6]: not able to induce a reduction of Kyn levels in P1.TDO

— paper PMC9291769 (Chemmedchem, 2021)
